# From ChEMBL document CHEMBL4819027, “Design, synthesis and biological evaluation of novel 2-(4-(1H-indazol-6-yl)-1H-pyrazol-1-yl)acetamide derivatives as potent VEGFR-2 inhibitors” (Eur J Med Chem, 2021)
# Active and inactive are the calls of the source. The rule behind the calls is not given here.
# Tests used:
# GES1 = test: Cytotoxicity against human GES-1 cells assessed as inhibition of cell growth incubated for 72 hrs by MTT assay; type: cell-based; settings: GES1, 72 h
# How it was run: (§1)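 Log-phase cells were seeded at 5 × 10³ per well and attached 24 h. HT-29 and GES-1 were grown in DMEM-based medium, A549/HepG2/HGC-27 in RPMI-1640, HUVEC in ECM with ECGS; all media had 10% FBS. Cells were exposed to graded compound concentrations for 72 h at 37 °C. MTT (5 mg/mL stock) was added for 4 h, formazan dissolved in DMSO, and A490 read. IC50 was obtained by nonlinear sigmoidal regression; mean ± S.E. of three experiments.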
# HGC-27 [1] = test: Induction of apoptosis in human HGC-27 cells assessed as total apoptotic cells level at 0.5 uM incubated for 24 hrs by propidium iode and annexin V-FITC staining based flow cytometry; type: functional
# How it was run: (§2)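 HGC-27 cells (1.0 × 10⁶ per 60 mm dish) were treated 24 h with 0.1% DMSO or compound (0.1, 0.5, 1 μM). Cells were stained with Annexin V-FITC in HEPES/NaCl/CaCl₂ binding buffer (pH 7.4) for 15 min at room temperature, then with PI for 10 min. About 10 000 events were acquired by flow cytometry to give viable, early apoptotic, late apoptotic and necrotic fractions.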
# HGC-27 [2] = test: Antiinvasive activity against human HGC-27 cells assessed as reduction in cell invasion at 0.1 to 1 measured after 24 hrs by transwell invasion assay; type: functional, cell-based
# How it was run: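 Transwell inserts (12 μm pore) were precoated with Matrigel. HGC-27 cells at 5 × 10⁵ cells/mL were placed in the upper well in serum-free medium with compound (0.1, 0.5, 1 μM). The lower chamber held RPMI-1640 with 10% FBS. After 24 h at 37 °C, invaded cells were methanol-fixed and stained with 0.1% crystal violet. Cells were counted in three random fields; three independent experiments, mean ± SD.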
# HGC-27 [3] = test: Induction of apoptosis in human HGC-27 cells assessed as up regulation of Bax protein expression at measured after 24 hrs by Western blot analysis; type: functional, cell-based; settings: dose 0.1-1 µM
# How it was run: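 HGC-27 cells (1.0 × 10⁶ per 60 mm dish) were treated 24 h with 0.1% DMSO or compound (0.1, 0.5, 1 μM). Cells were lysed in RIPA with PMSF and phosphatase inhibitor, and protein measured by BCA. Lysates were run on 8–12% SDS-PAGE, transferred to nitrocellulose and probed with primary antibodies overnight at 4 °C, then HRP secondary. Bands were detected by ECL and densitometry; at least triplicate.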
# HGC-27 [4] = test: Inhibition of cell migration at human HGC-27 cells measured up to 24 hrs by microscopic based wound healing assay; type: functional; settings: dose 0.1-1 µM, time hrs <=24
# How it was run: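 HGC-27 grown to 80–90% confluence in 6-well plates, serum-starved 12 h, scratched with 200 µL tip (~1 mm lane). Washed, then given complete medium alone or with compound (0.1, 0.5, 1 µM) or sorafenib positive control. Imaged by inverted microscope at 0, 6 and 24 h; relative scratch closure quantified; mean ± SD, three independent experiments.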
# HGC-27 [5] = test: Antimigratory activity against human HGC-27 cells assessed as relative closure of scratches at 0.5 uM measured after 24 hrs by scratch wound healing assay relative to control; type: functional
# How it was run: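 HGC-27 monolayers at 80–90% confluence were serum-starved 12 h, then scratched to give 1 mm lanes. After a PBS wash, cells received complete medium with or without compound (0.1, 0.5, 1 μM). Wounds were imaged at 0, 6 and 24 h. Relative scratch closure was quantified against untreated control; mean ± SD of three experiments.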
# HUVEC [6] = test: Antiangiogenic activity against HUVEC cells assessed as reduction in VEGF-induced tube formation tube formation incubated for 12 hrs by matrigel-based assay; type: functional, cell-based; settings: Homo sapiens
# How it was run: (§3)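 HUVECs at 4 × 10⁵ cells/mL seeded on Matrigel that had been polymerized 1 h at 37 °C. Cells were stimulated with 20 ng/mL VEGF and treated with compound (1, 2.5, 5 and 10 μM) or 0.1% DMSO vehicle for 12 h at 37 °C. Tubes were imaged by inverted microscopy. Tube length, surface area and branch points were quantified as pixel area.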
# HGC-27 [7] = test: Induction of apoptosis in human HGC-27 cells assessed as necrotic cells level at 0.5 uM incubated for 24 hrs by propidium iode and annexin V-FITC staining based flow cytometry (reference value: 1.64%); type: functional; how it was run: as §2
# HGC-27 [8] = test: Induction of apoptosis in human HGC-27 cells assessed as late apoptotic cells level at 1 uM incubated for 24 hrs by propidium iode and annexin V-FITC staining based flow cytometry (reference value: 0.86); type: functional; how it was run: as §2
# HGC-27 [9] = test: Induction of apoptosis in human HGC-27 cells assessed as late apoptotic cells level at 0.5 uM incubated for 24 hrs by propidium iode and annexin V-FITC staining based flow cytometry (reference value: 0.86%); type: functional; how it was run: as §2
# HGC-27 [10] = test: Induction of apoptosis in human HGC-27 cells assessed as early apoptotic cells level at 0.5 uM incubated for 24 hrs by propidium iode and annexin V-FITC staining based flow cytometry (reference value: 1.48%); type: functional; how it was run: as §2
# HUVEC [11] = test: Cytotoxicity against human HUVEC cells assessed as inhibition of cell growth incubated for 72 hrs by MTT assay; type: cell-based; how it was run: as §1
# HGC-27 [12] = test: Antimigratory activity against human HGC-27 cells assessed as number of migration cells at 0.1 uM measured after 24 hrs by transwell migration assay (reference value: 320); type: functional
# HUVEC [13] = test: Antiangiogenic activity against HUVEC cells assessed as reduction in VEGF-induced tube length at 1 to 10 uM incubated for 12 hrs by matrigel-based assay; type: functional, cell-based; settings: Homo sapiens, dose 1-10 µM; how it was run: as §3
# HGC-27 [14] = test: Induction of apoptosis in human HGC-27 cells assessed as late apoptotic cells level incubated for 24 hrs by propidium iode and annexin V-FITC staining based flow cytometry; type: functional, cell-based; settings: dose 0.1-1 µM; how it was run: as §2
# HGC-27 [15] = test: Antimigratory activity against human HGC-27 cells assessed as number of migration cells at 0.5 uM measured after 24 hrs by transwell migration assay (reference value: 320); type: functional
# HGC-27 [16] = test: Inhibition of colony formation in human HGC-27 cells at 1 uM after 12 days by crystal violet staining based assay; type: functional; settings: HGC-27, 288 h, time 12 day
# How it was run: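 HGC-27 cells (500/well, 6-well plates) attached 24 h at 37 °C, then kept 12 days in medium with compound (0.1, 0.5, 1 µM), 0.1% DMSO vehicle or 5 µM sorafenib. Washed with cold PBS, methanol-fixed, stained 0.1% crystal violet 30 min; colonies >50 cells photographed and counted.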
# HGC-27 [17] = test: Induction of apoptosis in human HGC-27 cells assessed as viable cells level at 1 uM incubated for 24 hrs by propidium iode and annexin V-FITC staining based flow cytometry (reference value: 96.0%); type: functional; how it was run: as §2
# HGC-27 [18] = test: Induction of apoptosis in human HGC-27 cells assessed as viable cells level at 0.1 uM incubated for 24 hrs by propidium iode and annexin V-FITC staining based flow cytometry (reference value: 96.0%); type: functional; how it was run: as §2
structure (smiles),measurement,setting,value
CC(=O)Nc1n[nH]c2cc(-c3cnn(CC(=O)Nc4ccc(C)c(C(F)(F)F)c4)c3)ccc12,IC50,GES1,187 µM
same,Activity,HGC-27 [1],19.55%
same,inhibition,HGC-27 [2],Dose-Dependent Effect
same,Activity,HGC-27 [3],Dose-Dependent Effect
same,inhibition,HGC-27 [4],Dose-Dependent Effect
same,inhibition at 0.5 µM,HGC-27 [5],28%
same,inhibition,HUVEC [6],Dose-Dependent Effect
same,Activity,HGC-27 [7],10.8%
same,Activity,HGC-27 [8],17%
same,Activity,HGC-27 [9],11.2%
same,Activity,HGC-27 [10],8.35%
same,IC50,HUVEC [11],7.15 µM
same,Activity,HGC-27 [12],212
same,Activity,HUVEC [13],Active
same,Activity,HGC-27 [14],Dose-Dependent Effect
same,Activity,HGC-27 [15],87
same,inhibition at 1 µM,HGC-27 [16],100%
same,Activity,HGC-27 [17],61.6%
same,Activity,HGC-27 [18],90.5%
